A word on the IC50: it is the point on the concentration scale where inhibition reaches its midpoint. The EC50 is the concentration that produces a half-maximal response.

The source of these data is ChEMBL document CHEMBL1130145, “Synthesis, anti-human immunodeficiency virus and anti-hepatitis B virus activities of novel oxaselenolane nucleosides” (J Med Chem, 1997).

The test system of series [1] is CCRF-CEM. The experiment in a line: The cytotoxicity against CEM cells. It counts as functional, cell-based. To be noted: Homo sapiens. In short, it runs like this: (§1)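 Cytotoxicity tested at concentrations up to 100 μM in PBM, CEM and Vero cells.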
Series [2] in a line: In vitro anti-HIV activity in peripheral blood mononuclear cells. The series is classed as functional. A digest of the protocol:
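Antiviral assay in primary lymphocytes (peripheral blood mononuclear cells) infected with HIV-1; activity reported as EC50.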

A short description of series [3]: Toxic activity against VERO cells. The series is classed as toxicity, cell-based. To be noted: Chlorocebus sabaeus. In short, it runs like this: as §1
A short description of series [4]: Toxic activity against peripheral blood mononuclear cells. It counts as toxicity. A digest of the protocol: as §1
The test system of series [5] is HepG2. Nature of the series: In vitro effective concentration against hepatitis B virus was determined in 2.2.15 cells. To be noted: Homo sapiens. The series is classed as functional, cell-based.

For `Nc1ccn([C@@H]2C[Se][C@@H](CO)O2)c(=O)n1`, the IC50 in series [1], in series [3] and in series [4] was over 100 µM in each case. Also, the EC50 in series [2] worked out at 2.4 µM.
In the case of `Nc1nc(=O)n([C@@H]2C[Se][C@@H](CO)O2)cc1F`, the IC50 in series [1], in series [3] and in series [4] was over 100 µM each time. The same compound had a concentration giving a half-maximal response (EC50) in series [2] of over 10 µM.
Regarding `Nc1nc(=O)n([C@H]2C[Se][C@@H](CO)O2)cc1F`, the values for the EC50 in series [5] and in series [2] were 1.2 µM and 0.51 µM, respectively. Besides, the IC50 in series [1], in series [3] and in series [4] was over 100 µM each time.
For `Nc1ccn([C@H]2C[Se][C@@H](CO)O2)c(=O)n1`, the EC50 in series [5] is 1.2 µM; in series [2], 0.88 µM. Besides, the concentration for half-maximal inhibition (IC50) in series [1], in series [3] and in series [4] was over 100 µM each time.
Consider `Nc1ccn([C@@H]2CSC(CO)O2)c(=O)n1` (single isomer, unassigned) [LAMIVUDINE], for which the figures for the EC50 in series [5] and in series [2] were 0.008 µM and 0.07 µM, respectively. In addition, the IC50 in series [1], in series [3] and in series [4] was over 100 µM in each case.
